Compounds with a hit are over-represented: about 2% of the library has one in this group of screens.
INS promoter inh: TRM-6 insulin promoter activity inhibition; TRM-6 cells (human fetal islet line), insulin promoter-eGFP reporter, imaging; reporter expression induced with tamoxifen; inhibition, % at 2 µM; 130,000 compounds, 0.9% hits;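 active = inhibition above the mean plus 3 SD, with well images judged a real hit on visual review, cut at about 60% in these data, passing the limit was not always enough; inconclusive = inhibition over the cutoff but images rejected on review; inactive = inhibition not above the cutoff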
HSV replic up: HSV replication enhancement | 220,000 compounds, 0.005% hits | HSV replication augmentation in cells, fold increase | maximum fold increase; in the data active = maximum fold increase above about 1.5; inconclusive = no clear call, values can overlap the other calls; tested in PC3 cells
Autophagy mod: alters autophagy in cells. 190,000 compounds, 0.98% hits. MEF GFP-LC3 puncta imaging; test concentration mostly 10 µM. calls only at 10 µM (by protocol);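 active = percentage of spot-positive cells more than 3 SD above its plate mean, without a fluorescence outlier flag or 80% toxicity; inconclusive = no clear call, values can overlap the other calls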;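 note: spot-positive cell cutoff set from DMSO-treated cells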
Ins promoter up: MIN6 insulin promoter up-regulation. MIN6 insulin promoter-GFP reporter, high-content imaging; hits give high values. z-score at 5 µM. 190,000 compounds, 0.3% hits;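 active = z-score above 3 at 5 µM with at least 500 cells counted in the well; inconclusive = wells under 500 cells, flagged as cytotoxic or low count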
Furin inhibitor: inhibitors of human furin. P09958. purified furin, fluorogenic substrate cleavage. inhibition, % at 20 µM or 30 µM. 220,000 compounds, 0.061% hits; in the data active = inhibition above about 25%
Target sequence (P09958 108-714 limits assumed): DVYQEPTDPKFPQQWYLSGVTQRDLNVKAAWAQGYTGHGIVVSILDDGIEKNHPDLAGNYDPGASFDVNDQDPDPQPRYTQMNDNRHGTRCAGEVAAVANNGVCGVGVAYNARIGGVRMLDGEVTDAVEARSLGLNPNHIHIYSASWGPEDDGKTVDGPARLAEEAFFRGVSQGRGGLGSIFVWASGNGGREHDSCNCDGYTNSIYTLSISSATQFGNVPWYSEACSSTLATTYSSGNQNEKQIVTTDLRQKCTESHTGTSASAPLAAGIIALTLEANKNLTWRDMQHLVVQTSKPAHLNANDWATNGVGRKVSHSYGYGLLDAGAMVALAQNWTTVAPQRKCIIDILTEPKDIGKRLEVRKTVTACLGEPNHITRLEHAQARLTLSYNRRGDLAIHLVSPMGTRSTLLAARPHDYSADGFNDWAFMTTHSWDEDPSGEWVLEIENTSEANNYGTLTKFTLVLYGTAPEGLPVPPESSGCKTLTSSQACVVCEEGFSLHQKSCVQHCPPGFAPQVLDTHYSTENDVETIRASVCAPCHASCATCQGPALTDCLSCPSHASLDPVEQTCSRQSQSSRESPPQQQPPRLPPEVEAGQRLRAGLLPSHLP
Dynein transport: dynein cargo transport inhibition. 3617.4 mouse cells, GR-EGFP nuclear translocation imaging; test concentration mostly 20 µM; stimulated with dexamethasone, 1 µM; hits give low values. z-score, hits read low. 220,000 compounds, 0.47% hits. AID 1381;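 active = plate z-score of nuclear minus cytoplasmic receptor signal below a set negative limit, without overly bright fluorescence or cell loss, cut at about -3.5 in these data, passing the limit was not always enough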;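 note: z-score of nuclear minus cytoplasmic ring GR-EGFP intensity difference per well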
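Buffer or medium: tet-free, stripped-serum medium; reagent: dexamethasone at 1.0 µM final, 30 min; incubation: 48 h induction, 1 h compound, 30 min dex at 37 °C; measured by: formaldehyde fixation, Hoechst nuclear stain, 10x automated fluorescence imaging; read-out: nuclear-to-cytoplasmic GR-EGFP distribution per well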
Dynein inh conf: dynein cargo transport inhibition, confirmation; shares compounds with Dynein transport; 3617.4 GR-EGFP nuclear translocation imaging, dexamethasone-induced; calls only at 20 µM; 1,000 compounds, 69% hits;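 active = inhibition of receptor movement into the nucleus at or above a set limit in both runs, with normal cell brightness and cell count; inconclusive = limit reached in only one run, brightness and count normal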;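 note: dexamethasone at 1 µM final in well for 30 min; nuclear minus cytoplasmic GR-EGFP mean intensity difference in channel 2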
* = called active by the depositor; i = inactive; u = inconclusive; x = not tested or not shown; + = active, no number.

SMILES	INS promoter inh	HSV replic up	Autophagy mod	Ins promoter up	Furin inhibitor	Dynein transport	Dynein inh conf
Cc1nc([N+](=O)[O-])c(Br)n1Cc1ccccc1	x	i	x	-0.81	-9	-5.9*	+
CCOc1cc(C=C(C(=O)OC)C(=O)OC)ccc1OCc1ccc([N+](=O)[O-])cc1	57	i	i	-0.84	-9	-5.7*	+
O=C1S/C(=C\c2ccc(N3CCOCC3)o2)C(=O)N1Cc1c(F)cccc1Cl	0	u	i	x	-22	-1.5	x
O=c1[nH]c(Nc2ccccn2)cc2ccccc12	x	i	x	x	x	x	x
O=C(/C=C/c1ccco1)Nc1ccccc1N1CCCC1	x	i	i	0.3	-4	-3.6*	i
CCO[C@@H]1OC(C(=O)N2CCOCC2)=C[C@H](C(C)(C)C)[C@H]1CCCO	x	i	x	x	x	x	x
O=c1c(Cc2c(F)cccc2Cl)c(O)ccn1CCc1c[nH]c2ccccc12	20	i	i	-0.37	-15	0.31	x
N#Cc1nccnc1S(=O)(=O)c1cccs1	x	i	x	-0.23	8	-5.6*	+
Cc1c(NC(=S)SCc2ccccc2)c(=O)n(-c2ccccc2)n1C	10	i	i	-0.51	-10	-0.91	x
O=C(CN1C(=O)CCC1=O)Nc1nc(-c2ccc(Oc3ccccc3)cc2)cs1	x	i	i	1	-17	0.74	x
CCOc1ccc(OCC)c(-c2c(=O)n(OCc3ccc(C(C)(C)C)cc3)c3ccccc3[n+]2[O-])c1	-47	i	i	-1.9	-9	0.42	x
CCOC(=O)c1[nH]c2c(c1C)C(=O)CC(c1ccc(F)cc1)C2 (stereo not given)	-414	i	i	0.09	-8	-0.013	x
O=C1CCCC(O)=C1C(C#Cc1ccccc1)C1=C(O)CCCC1=O	-29	i	i	-0.04	-13	-5.5*	+
O=C(NCCc1ccccn1)C(F)(F)C(F)(F)C(F)(F)C(F)(F)C(F)(F)C(F)F	x	i	i	-0.36	-17	-0.55	x
CCC(C)[C@H](NC(=O)Nc1ccccc1F)C(=O)OC (stereo not given in full)	x	i	x	0.95	-17	-0.47	x
CC1(C)CC(CCNC(=O)CCl)(c2ccccc2)CCO1 (stereo not given)	x	i	x	0.17	-19	-0.45	x
Cc1cc(C)c(C)c(S(=O)(=O)ON2C(=O)c3ccccc3C2=O)c1C	x	i	i	-0.32	-27	-4.3*	+
O=C(CCl)Nc1cc(-c2ccccc2)nn1-c1ccccc1	87*	i	+	x	-4	-4.8*	+
CCCC(=O)NCCCc1nc2ccccc2[nH]1	x	i	i	-0.32	-17	-0.56	x
Cc1cc(C)c(S(=O)(=O)ON2C(=O)c3ccccc3C2=O)cc1C	-22	i	i	x	-5	-6.1*	+
CN(C)CCCN(C(=O)CCOc1ccccc1)c1nc2ccc(F)cc2s1	6	i	i	-0.23	-10	-3.5*	i
CCOC(=O)C1CCN(C(=O)Nc2ccc3nc(-c4ccco4)c(-c4ccco4)nc3c2)CC1	68	i	i	0.15	-9	-4.5*	i
COC(=O)c1cc(=O)n(Cc2ccc(OC)c(OC)c2)c(=Nc2ccc(F)cc2)s1	x	i	i	0.56	-18	-4.3*	+
c1ccc2c(c1)CC1(CCCC1)N=C2N1CCOCC1	x	i	x	0.38	4	0.3	x
O=C(/C=C/c1cn(-c2ccccc2)nc1-c1cccnc1)c1ccco1	x	i	i	-1.7	-16	-3.2	x
SMILES	INS promoter inh	HSV replic up	Autophagy mod	Ins promoter up	Furin inhibitor	Dynein transport	Dynein inh conf
COC(=O)CSc1nc2nc(C)c(Br)cc2[nH]1	17	i	i	-0.32	-15	2.4	x
Cc1ccc(NC(=O)C(=O)NCc2ccc(/C=N/NC(=O)c3c(C)nc4ccccn34)o2)cc1	x	i	i	-0.2	-13	-0.66	x
S=C1NCCC12C(=S)Nc1ccccc12 (stereo not given)	x	i	x	x	x	x	x
Cc1ccc(OCC(=O)N2CCc3ccccc3C2)c([N+](=O)[O-])n1	-53	i	i	-0.36	-10	0.18	x
CC(C)(C)c1ccc(C(=O)CC(Sc2ccc(Cl)cc2)C(=O)O)cc1 (stereo not given)	x	i	i	1.3	-16	-4.6*	+
CNCc1ccccc1Sc1cccc(O)c1	-3	i	i	-0.36	-20	-0.22	x

Bioassay records (PubChem)
